These results are taken from ChEMBL document CHEMBL5107964, “Development of 2-deoxystreptamine-nucleobase conjugates for the inhibition of oncogenic miRNA production” (RSC Med Chem, 2022).

Calls of active or inactive are those of the source. No cut-off for these calls is given here.

By Kd is commonly meant the concentration at which binding is half-saturated. One may read the IC50 as the point on the concentration scale where inhibition reaches its midpoint.

A short description of test [1]: Binding affinity to 5'FAM-labeled Precursor microRNA-372 (unknown origin) assessed as dissociation constant incubated for 4 hrs by fluorescence-based assay. Summed up: (§1)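 Each 5'-FAM-labelled pre-miRNA (10 nM) was folded in 20 mM Tris-HCl pH 7.4, 12 mM NaCl, 1 mM DTT by heating at 90°C for 2 min, holding at 4°C for 10 min and returning to room temperature over 15 min. Ligand was added in 15 dilutions (0.030 nM–0.5 mM). Fluorescence (ex 485, em 535 nm) was read after 4 h. Runs were in duplicate, repeated at least three times, and KD came from a 1:1 binding model.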

Test [2] is described as follows: Binding affinity to 5'FAM-labeled Precursor microRNA-372 (unknown origin) assessed as dissociation constant incubated for 4 hrs in presence of tRNA by fluorescence-based assay. Summed up: (§2)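 KD was measured with 10 nM folded 5'-FAM-pre-miR-372 in 20 mM Tris-HCl pH 7.4, 12 mM NaCl, 1 mM DTT, with 100 eq. competitor added to the RNA. Competitor was tRNA or duplex DNA from two 15-mer strands annealed at 90°C for 5 min then slowly cooled. Ligand was added in 15 dilutions (0.030 nM–0.5 mM) and fluorescence (ex 485, em 535 nm) read after 4 h. A 1:1 model was fitted.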

Test [3] can be described thus: Binding affinity to 5'FAM-labeled Precursor microRNA-372 (unknown origin) assessed as dissociation constant incubated for 4 hrs in presence of DNA by fluorescence-based assay. In short, it runs like this:
as §2

A short description of test [4]: Selectivity ratio of Kd for binding affinity to 5'FAM-labeled Precursor microRNA-372 (unknown origin) in presence of tRNA to Kd for binding affinity to 5'FAM-labeled Precursor microRNA-372 (unknown origin).
The nature of test [5]: Selectivity ratio of Kd for binding affinity to 5'FAM-labeled Precursor microRNA-372 (unknown origin) in presence of DNA to Kd for binding affinity to 5'FAM-labeled Precursor microRNA-372 (unknown origin).
The nature of test [6]: Inhibition of Precursor microRNA-372 in human HEK293 cell lysate assessed as inhibition of Dicer-induced pre-miR-372 maturation by measuring fluorescence incubated for 4 hrs by FRET Dicer assay. It counts as subcellular. In short, it runs like this:
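The FRET cleavage assay used 50 nM pre-miR-372 beacon (5'-FAM, 3'-dabcyl), with HEK293 whole-cell lysate in place of recombinant enzyme. Inhibitor was preincubated with the beacon for 30 min at room temperature. After 4 h at 37°C the fluorescence rise (ex 485, em 535 nm) was measured. IC50 was obtained by nonlinear regression.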

Test [7] is described as follows: Inhibition of 5'FAM-labeled and 3'DAB-labeled Precursor microRNA-372 (unknown origin) assessed as inhibition of Dicer-induced pre-miR-372 cleavage by measuring fluorescence incubated for 4 hrs in presence of human recombinant Dicer by FRET Dicer assay. Summed up:
(§3)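 The pre-miRNA beacon (50 nM; 5'-FAM, 3'-dabcyl) in 20 mM Tris-HCl pH 7.4, 12 mM NaCl, 1 mM DTT was preincubated with inhibitor (12 dilutions) for 30 min at room temperature. Human recombinant Dicer was then added. After 4 h at 37°C the fluorescence increase (ex 485, em 535 nm) was read. Assays were in duplicate, repeated three times, and IC50 was obtained by nonlinear regression.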

Test [8] can be described thus: Inhibition of 5'FAM-labeled and 3'DAB-labeled Precursor microRNA-18a (unknown origin) assessed as inhibition of Dicer-induced pre-miR-18a cleavage by measuring fluorescence incubated for 4 hrs in presence of human recombinant Dicer by FRET Dicer assay. In short, it runs like this:
as §3

The nature of test [9]: Inhibition of 5'FAM-labeled and 3'DAB-labeled Precursor microRNA-148a (unknown origin) assessed as inhibition of Dicer-induced pre-miR-148a cleavage by measuring fluorescence incubated for 4 hrs in presence of human recombinant Dicer by FRET Dicer assay. In short, it runs like this:
as §3

Test [10] can be described thus: Binding affinity to 5'FAM-labeled Precursor microRNA-18a (unknown origin) incubated for 4 hrs by fluorescence-based assay. Summed up: as §1
Test [11] in a line: Binding affinity to 5'FAM-labeled Precursor microRNA-148a (unknown origin) incubated for 4 hrs by fluorescence-based assay. Summed up:
as §1

For the compound `N[C@@H]1C[C@H](N)[C@@H](OCCn2cc(Cn3ccc(O)nc3=O)nn2)[C@H](O)[C@H]1O`, the dissociation constant Kd in test [1] is 17.1 µM; in test [2], above 1000 µM; in [3], above 1000 µM.
With `Nc1cccc(-c2cn(Cc3cn(CCO[C@H]4[C@H](O)[C@@H](O)[C@H](N)C[C@@H]4N)nn3)cn2)c1`, the Kd in test [1] turned out to be 3.53 µM; in test [2], 3.92 µM; in test [3] it was 4.27 µM. For the same compound, the Selectivity ratio in [4] was determined as 1.1; in test [5] it was 1.2. In addition, the IC50 was above 500 µM in test [6], 81.1 µM in test [7], 20.3 µM in test [8] and 18.2 µM in test [9]. For the same compound, the outcome in [10] and in test [11] was Active.
For the compound `CCCCNC(=O)Nc1cccc(-c2cn(Cc3cn(CCO[C@H]4[C@H](O)[C@@H](O)[C@H](N)C[C@@H]4N)nn3)cn2)c1`, the Kd turned out to be 1.62 µM in [1], 3.65 µM in [2] and 2.11 µM in test [3]. Further, the Selectivity ratio in test [4] was 2.2; in test [5], 1.3. Further, in [7], the 50% inhibitory concentration (IC50) was 72.4 µM.
As to `N[C@@H]1C[C@H](N)[C@@H](OCCn2cc(Cn3cnc(-c4cccc(NC(=O)c5ccccc5)c4)c3)nn2)[C@H](O)[C@H]1O`, the Kd in [1] came out at 0.627 µM; in test [2], 2.64 µM; in [3], 2.96 µM. In addition, the IC50 in test [6] was 29.5 µM; in test [7], 12.6 µM. Further, the outcome in [10] and in [11] was Active.
Regarding `Nc1ncnc2c1ncn2Cc1cn(CCO[C@H]2[C@H](O)[C@@H](O)[C@H](N)C[C@@H]2N)nn1`, the figures for the dissociation constant Kd in [1], in test [2] and in [3] were 11.1 µM, above 1000 µM and 47.1 µM, respectively. Besides, the Selectivity ratio in test [5] came out at 4.2.
With `N[C@@H]1C[C@H](N)[C@@H](OCCn2cc(Cn3cnc(-c4cccc(NC(=O)c5ccc6ccccc6c5)c4)c3)nn2)[C@H](O)[C@H]1O`, the equilibrium dissociation constant (Kd) in test [1] was found to be 6.78 µM; in test [2], 8.51 µM; in test [3] it was 9.02 µM. Besides, the Selectivity ratio in [4] and in [5] was 1.3 in each case. Also, the half-inhibitory concentration (IC50) in [7] is above 100 µM; in test [8], 177 µM; in [9], above 500 µM. For the same compound, the outcome in test [10] and in [11] was Active.
As to `N[C@@H]1C[C@H](N)[C@@H](OCCn2cc(CCC(=O)NCC(=O)Nc3nc(-c4ccccc4)cs3)nn2)[C@H](O)[C@H]1O`, the equilibrium dissociation constant (Kd) in test [1] stood at 5.13 µM; in test [2], 8.56 µM; in test [3] it was 11 µM. The Selectivity ratio in test [4] is 1.7; in test [5], 2.1. Moreover, the concentration for half-maximal inhibition (IC50) came to 74.9 µM in test [7], 89.5 µM in test [8] and 85.3 µM in test [9]. Moreover, the result in test [10] and in test [11] was Active.
Consider `Nc1ccn(Cc2cn(CCO[C@H]3[C@H](O)[C@@H](O)[C@H](N)C[C@@H]3N)nn2)c(=O)n1`, for which the dissociation constant (Kd) was 101 µM in test [1], above 1000 µM in test [2] and above 1000 µM in test [3].
Consider `CCCCNC(=O)Nc1cccc(-c2cn(Cc3cn(C[C@H]4O[C@@H](O[C@@H]5[C@@H](O)[C@H](N)C[C@H](N)[C@H]5O[C@H]5O[C@H](CN)[C@@H](O)[C@H](O)[C@H]5N)[C@H](O)[C@@H]4O[C@H]4O[C@@H](CN)[C@@H](O)[C@H](O)[C@H]4N)nn3)cn2)c1`, for which the Kd turned out to be 0.0461 µM in test [1], 0.0164 µM in test [2] and 0.0222 µM in [3]. The Selectivity ratio in [4] was 1.1; in [5] it was 1.5. Moreover, the IC50 in [7] was 25.6 µM.
As for `NC[C@@H]1O[C@H](O[C@H]2[C@@H](O)[C@H](O[C@@H]3[C@@H](O)[C@H](N)C[C@H](N)[C@H]3O[C@H]3O[C@H](CN)[C@@H](O)[C@H](O)[C@H]3N)O[C@@H]2Cn2cc(Cn3cnc(-c4cccc(NC(=O)c5ccccc5)c4)c3)nn2)[C@H](N)[C@@H](O)[C@@H]1O`, the dissociation constant (Kd) in test [1] came to 0.0189 µM; in [2] it was 0.0208 µM; in [3], 0.0244 µM. Also, the Selectivity ratio was 1.1 in test [4] and 1.3 in test [5]. Moreover, the concentration for half-maximal inhibition (IC50) turned out to be 20.4 µM in [6] and 8.3 µM in test [7].
As for `N[C@@H]1C[C@H](N)[C@@H](O)[C@H](O)[C@H]1O`, the Kd in test [1] is above 1000 µM.
